Reference: ChEMBL document CHEMBL1250479, “Biological diversity from a structurally diverse library: systematically scanning conformational space using a pyranose scaffold” (J Med Chem, 2010)
pIC50, pKi: −log10 of the molar value. Values belong to the molecule of their own block, whether it stands above or below them.

Legend:
[1] = biological target: Somatostatin receptor type 5 (Homo sapiens, UniProt P35346); test: Displacement of [125I]iodotyrosyl from human SST5 receptor expressed in CHO cells; type: cell-based
Method in brief: (§1)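 Membranes from CHO cells stably expressing cloned human sst1–5 were used at 2 µg protein/well (sst1), 0.2 (sst2) or 0.7 (sst3, sst4, sst5). After GF/B filtration, bound label was counted. Nonspecific binding used 1 µM SST28; Ki came from single-site fits with known Kd; tested once in duplicate.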

[2] = biological target: Somatostatin receptor type 4 (Homo sapiens, UniProt P31391); test: Displacement of [125I]iodotyrosyl from human SST4 receptor expressed in CHO cells; type: cell-based; method in brief: as §1
[3] = biological target: Somatostatin receptor type 2 (Homo sapiens, UniProt P30874); test: Displacement of [125I]iodotyrosyl from human SST2 receptor expressed in CHO cells; type: cell-based; method in brief: as §1
[4] = biological target: Somatostatin receptor type 1 (Homo sapiens, UniProt P30872); test: Displacement of [125I]iodotyrosyl from human SST1 receptor expressed in CHO cells; type: cell-based; method in brief: as §1
[5] = biological target: Somatostatin receptor type 3 (Homo sapiens, UniProt P32745); test: Displacement of [125I]iodotyrosyl from human SST3 receptor expressed in CHO cells; type: cell-based; method in brief: as §1
[6] = biological target: T1, Melanin-concentrating hormone receptor 1 (Homo sapiens, UniProt Q99705); test: Displacement of [I125I]MCH from human MCH1 receptor expressed in CHO cells by scintillation counting; type: cell-based
Method in brief: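 SPA competition on membranes of CHO cells stably expressing human MCH1, premixed with WGA-PVT beads (0.25 mg/well). Test compound was added at increasing concentrations with [125I]-MCH in HEPES pH 7.4 buffer containing CaCl2, MgCl2 and 0.2% BSA, incubated 2 h at room temperature, then scintillation-counted. Phe-(D)Tyr-MCH served as reference ligand; IC50 came from sigmoidal dose-response fits.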

[7] = biological target: T1, Melanin-concentrating hormone receptor 1; test: Displacement of [I125I]MCH from human MCH1 receptor expressed in CHO cells (empty) by scintillation counting; conditions: 3 uM

Somatostatin receptor type 5, sequence (P35346 whole entry): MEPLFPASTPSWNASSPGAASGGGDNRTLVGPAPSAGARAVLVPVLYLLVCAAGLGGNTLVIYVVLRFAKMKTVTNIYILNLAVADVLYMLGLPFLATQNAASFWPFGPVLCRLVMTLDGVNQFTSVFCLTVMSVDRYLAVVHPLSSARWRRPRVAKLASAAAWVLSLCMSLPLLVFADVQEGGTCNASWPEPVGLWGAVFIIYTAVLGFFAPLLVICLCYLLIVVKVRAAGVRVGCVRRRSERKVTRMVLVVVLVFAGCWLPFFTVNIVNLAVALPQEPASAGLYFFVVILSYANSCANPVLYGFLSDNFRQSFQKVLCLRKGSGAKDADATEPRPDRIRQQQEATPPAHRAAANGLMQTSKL
Somatostatin receptor type 1, sequence (P30872 whole entry): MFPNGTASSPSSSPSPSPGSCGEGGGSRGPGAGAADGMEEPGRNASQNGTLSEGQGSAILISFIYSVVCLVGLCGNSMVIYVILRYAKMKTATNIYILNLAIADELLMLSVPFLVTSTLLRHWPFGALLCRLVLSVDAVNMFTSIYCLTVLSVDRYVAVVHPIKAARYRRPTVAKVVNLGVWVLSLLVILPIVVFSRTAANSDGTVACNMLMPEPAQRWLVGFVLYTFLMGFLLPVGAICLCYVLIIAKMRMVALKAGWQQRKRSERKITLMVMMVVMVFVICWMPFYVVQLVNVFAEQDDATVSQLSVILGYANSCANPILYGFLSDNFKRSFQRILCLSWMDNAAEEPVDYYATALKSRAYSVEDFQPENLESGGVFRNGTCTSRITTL
Somatostatin receptor type 4, sequence (P31391 whole entry): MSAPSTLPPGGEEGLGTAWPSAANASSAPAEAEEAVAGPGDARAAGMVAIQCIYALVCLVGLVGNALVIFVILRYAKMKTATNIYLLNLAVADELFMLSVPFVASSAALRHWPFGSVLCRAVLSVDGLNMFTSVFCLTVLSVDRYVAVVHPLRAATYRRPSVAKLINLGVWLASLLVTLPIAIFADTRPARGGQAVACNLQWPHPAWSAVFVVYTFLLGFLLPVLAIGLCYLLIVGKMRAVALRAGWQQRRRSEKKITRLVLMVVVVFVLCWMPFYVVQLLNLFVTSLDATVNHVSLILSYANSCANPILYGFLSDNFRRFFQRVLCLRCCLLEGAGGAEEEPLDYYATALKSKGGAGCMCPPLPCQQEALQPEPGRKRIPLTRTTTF
T1 sequence (Q99705 whole entry): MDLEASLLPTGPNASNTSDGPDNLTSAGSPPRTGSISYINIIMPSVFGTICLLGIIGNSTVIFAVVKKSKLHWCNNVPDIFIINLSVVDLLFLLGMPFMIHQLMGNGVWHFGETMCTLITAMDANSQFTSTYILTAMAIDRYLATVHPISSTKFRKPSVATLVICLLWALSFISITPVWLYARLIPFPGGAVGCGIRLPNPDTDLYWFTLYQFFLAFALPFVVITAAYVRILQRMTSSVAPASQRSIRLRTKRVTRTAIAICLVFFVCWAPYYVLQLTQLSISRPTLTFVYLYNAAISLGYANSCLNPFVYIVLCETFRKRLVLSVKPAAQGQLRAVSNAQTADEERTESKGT
Somatostatin receptor type 3, sequence (P32745 whole entry): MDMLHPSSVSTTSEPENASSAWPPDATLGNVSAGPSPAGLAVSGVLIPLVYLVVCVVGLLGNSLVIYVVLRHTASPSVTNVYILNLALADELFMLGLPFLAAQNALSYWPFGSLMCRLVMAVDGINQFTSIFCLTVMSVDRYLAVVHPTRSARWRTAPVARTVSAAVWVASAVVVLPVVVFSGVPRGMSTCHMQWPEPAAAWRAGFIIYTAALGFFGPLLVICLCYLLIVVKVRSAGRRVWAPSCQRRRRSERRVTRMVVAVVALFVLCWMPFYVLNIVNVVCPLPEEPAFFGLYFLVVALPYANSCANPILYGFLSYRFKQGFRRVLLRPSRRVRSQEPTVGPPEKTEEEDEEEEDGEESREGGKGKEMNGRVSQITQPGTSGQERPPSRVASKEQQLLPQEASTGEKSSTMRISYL
Somatostatin receptor type 2, sequence (P30874 whole entry): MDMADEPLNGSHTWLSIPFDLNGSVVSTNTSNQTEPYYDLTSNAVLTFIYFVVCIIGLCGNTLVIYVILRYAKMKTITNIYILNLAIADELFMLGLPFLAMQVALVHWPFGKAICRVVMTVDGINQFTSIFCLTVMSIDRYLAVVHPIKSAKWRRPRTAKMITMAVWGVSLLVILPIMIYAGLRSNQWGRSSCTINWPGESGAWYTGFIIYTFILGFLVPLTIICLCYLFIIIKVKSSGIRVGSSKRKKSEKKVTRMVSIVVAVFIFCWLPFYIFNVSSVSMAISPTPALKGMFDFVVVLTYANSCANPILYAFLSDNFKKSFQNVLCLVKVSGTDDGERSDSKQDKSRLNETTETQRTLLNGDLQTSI

Compound: COC[C@H]1O[C@H](OCCc2ccccc2)[C@H](NC(=O)CCCN)[C@H](OCc2ccc3ccccc3c2)[C@@H]1O
pIC50 [1]: 6.70 | pIC50 [2]: < 5.00 | pIC50 [3]: 5.21 | pIC50 [4]: < 5.00 | pIC50 [5]: 5.08

Compound: COC[C@H]1OC(OCc2ccc(Cl)cc2)[C@H](NC(=O)CCCN=C(N)N)[C@@H](OCc2ccc3ccccc3c2)[C@@H]1O (some centres undefined)
pKi [6]: 5.59

Compound: COC[C@H]1O[C@@H](OCc2ccc(Cl)cc2)[C@H](NC(=O)CCCN=C(N)N)[C@@H](OCc2ccc3ccccc3c2)[C@@H]1O
IC50 [7]: > 3000 nM

Compound: COC[C@H]1OC(OCc2ccc(Cl)cc2)[C@H](NC(=O)CCCN=C(N)N)[C@@H](OCc2ccc(Cl)cc2)[C@@H]1O (some centres undefined)
pKi [6]: 5.92

Compound: COC[C@H]1O[C@H](OCc2ccc3ccccc3c2)[C@H](NC(=O)CCCN=C(N)N)[C@@H](OCc2ccc(Cl)cc2)[C@@H]1O
pIC50 [6]: 6.04

Compound: COC[C@H]1O[C@H](OCCc2ccccc2)[C@H](NC(=O)CCCN=C(N)N)[C@@H](OCc2ccc(Cl)cc2)[C@@H]1O
pIC50 [6]: 6.27

Compound: COC[C@H]1OC(OCc2ccc3ccccc3c2)[C@H](NC(=O)CCN=C(N)N)[C@@H](OCc2ccc3ccccc3c2)[C@@H]1O (some centres undefined)
pKi [6]: 5.20

Compound: COC[C@H]1OC(OCCc2ccccc2)[C@H](NC(=O)CCCN=C(N)N)[C@@H](OCc2ccc(Cl)cc2)[C@@H]1O (some centres undefined)
pKi [6]: 5.46

Compound: COC[C@H]1O[C@@H](OCCc2ccccc2)[C@H](NC(=O)CCCN)[C@@H](OCc2ccc3ccccc3c2)[C@@H]1O
pIC50 [1]: 6.74 | pIC50 [2]: < 5.00 | pIC50 [3]: 5.48 | pIC50 [4]: < 5.00 | pIC50 [5]: 5.88

Compound: COC[C@H]1OC(OCc2ccc3ccccc3c2)[C@H](NC(=O)CCCN=C(N)N)[C@@H](OCc2ccc3ccccc3c2)[C@@H]1O (some centres undefined)
pKi [6]: 5.29

Compound: COC[C@H]1O[C@H](OCc2ccc(Cl)cc2)[C@H](NC(=O)CCCN=C(N)N)[C@@H](OCc2ccc(Cl)cc2)[C@@H]1O
pIC50 [6]: 6.92

Compound: COC[C@H]1OC(OCCc2ccccc2)[C@H](NC(=O)CCN)C(OCc2ccc3ccccc3c2)[C@@H]1O (some centres undefined)
pIC50 [1]: 6.80

Compound: COC[C@H]1OC(OCc2ccc3ccccc3c2)[C@H](NC(=O)CN=C(N)N)[C@@H](OCc2ccc(Cl)cc2)[C@@H]1O (some centres undefined)
pKi [6]: 5.18

Compound: COC[C@H]1O[C@@H](OCc2ccc3ccccc3c2)[C@H](NC(=O)CCN)[C@@H](OCc2ccc3ccccc3c2)[C@@H]1O
pIC50 [1]: 7.70 | pIC50 [2]: 5.40 | pIC50 [3]: 6.19 | pIC50 [4]: 5.55 | pIC50 [5]: 6.42

Compound: COC[C@H]1O[C@H](OCc2ccc3ccccc3c2)[C@H](NC(=O)CCCN=C(N)N)[C@@H](OCc2ccc3ccccc3c2)[C@@H]1O
pIC50 [6]: 5.94

Compound: COC[C@H]1O[C@@H](OCc2ccc(Cl)cc2)[C@H](NC(=O)CCCN=C(N)N)[C@@H](OCc2ccc(Cl)cc2)[C@@H]1O
pIC50 [6]: 5.78

Continued, values first:

pIC50 [2]: 6.74
Compound: CS[C@@H]1O[C@H](COCc2ccccc2)[C@@H](O)[C@@H](OCc2ccc3ccccc3c2)[C@H]1NC(=O)CCN=C(N)N

pIC50 [2]: 6.18
Compound: CS[C@@H]1O[C@H](COCc2ccccc2)[C@@H](O)[C@@H](OCc2ccc3ccccc3c2)[C@H]1NC(=O)CCN

pKi [6]: 5.74
Compound: COC[C@H]1OC(OCc2ccc3ccccc3c2)[C@H](NC(=O)CCCN=C(N)N)[C@@H](OCc2ccc(Cl)cc2)[C@@H]1O (some centres undefined)

pIC50 [1]: 5.22 | pIC50 [2]: 6.37 | pIC50 [3]: 6.01 | pIC50 [4]: 5.02 | pIC50 [5]: 5.20
Compound: CS[C@@H]1O[C@H](COCc2ccc(Cl)cc2)[C@@H](O)[C@@H](OCc2ccc3ccccc3c2)[C@H]1NC(=O)CCN

pIC50 [6]: 6.35
Compound: COC[C@H]1O[C@H](OCc2ccc(Cl)cc2)[C@H](NC(=O)CCCN=C(N)N)[C@@H](OCc2ccc3ccccc3c2)[C@@H]1O

pIC50 [1]: 7.15 | pIC50 [2]: < 5.00 | pIC50 [3]: < 5.00 | pIC50 [4]: < 5.00 | pIC50 [5]: 6.30
Compound: COC[C@H]1O[C@H](OCc2ccc3ccccc3c2)[C@H](NC(=O)CCCN)[C@H](OCc2ccc(Cl)cc2)[C@@H]1O

pIC50 [6]: 5.76
Compound: COC[C@H]1O[C@@H](OCc2ccc3ccccc3c2)[C@H](NC(=O)CCCN=C(N)N)[C@@H](OCc2ccc(Cl)cc2)[C@@H]1O

pIC50 [2]: 6.36
Compound: CS[C@@H]1O[C@H](COCc2ccc3ccccc3c2)[C@@H](O)[C@@H](OCc2ccc3ccccc3c2)[C@H]1NC(=O)CCN

pIC50 [2]: 6.14
Compound: CS[C@@H]1O[C@H](COCc2ccc(Cl)cc2)[C@@H](O)[C@@H](OCc2ccc3ccccc3c2)[C@H]1NC(=O)CCCN=C(N)N

pIC50 [1]: 7.30 | pIC50 [2]: < 5.00 | pIC50 [3]: < 5.00 | pIC50 [4]: < 5.00
Compound: COC[C@H]1O[C@@H](OCc2ccc3ccccc3c2)[C@H](NC(=O)CCCN)[C@@H](OCc2ccc(Cl)cc2)[C@@H]1O
